High-throughput results as filed in PubChem BioAssay.
MPTP inh: blocks calcium-induced mitochondrial swelling; AID 602449; inhibition, % at 10 µM; isolated mouse mitochondria, Ca2+ swelling absorbance, 30 min; hit rate 1.4% among 360,000;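 active means inhibition of 50% or more, scaled per plate between neutral and stimulator controls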;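 further: 0% = DMSO wells given calcium and 100% = 1 mM EGTA wells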
SMARCA2 act: increases SMARCA2 function in MMTV reporter cells | MG213 cells, MMTV-luciferase reporter, dexamethasone, overnight | activation, % at 9.1 µM | hit rate 1% among 370,000; in the data active means activation above about 7.8%;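 further: 0% = vehicle wells and 100% = reference activator wells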
MC4R barr agon: agonists of human melanocortin 4 receptor (MC4R) beta-arrestin. P32245. U2OS MC4R beta-arrestin complementation, luminescence; percent of melanotan II response, DMSO zero. activation, % at 8.9 µM. hit rate 0.98% among 360,000;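 active means activation above a per-plate cutoff, the mean activation of sample wells on that plate plus 3 SD, cut at about 8% in these data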
Target sequence (P32245 whole entry, looked up): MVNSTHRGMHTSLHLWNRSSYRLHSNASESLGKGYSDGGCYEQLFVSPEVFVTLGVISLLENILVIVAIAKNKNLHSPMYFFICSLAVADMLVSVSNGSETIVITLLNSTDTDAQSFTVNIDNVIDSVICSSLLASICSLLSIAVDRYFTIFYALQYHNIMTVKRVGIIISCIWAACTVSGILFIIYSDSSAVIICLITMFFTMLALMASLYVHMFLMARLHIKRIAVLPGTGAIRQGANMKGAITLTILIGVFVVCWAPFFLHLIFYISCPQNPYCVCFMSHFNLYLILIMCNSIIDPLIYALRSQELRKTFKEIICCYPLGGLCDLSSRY
MC4R antag cAMP: antagonists of human melanocortin 4 receptor (MC4R) | P32245 | MC4R-expressing cells, MTII-stimulated cAMP, LANCE TR-FRET | inhibition, % at 6.5 µM | hit rate 0.48% among 360,000;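 active means inhibition above its plate's cutoff, the mean of tested wells on that plate plus 3 SD, cut at about 29% in these data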;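 further: 0% = Melanotan II alone and 100% = Melanotan II plus saturating MCL0020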
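Material: human MC4R-expressing U2OS cells. Probe or stimulus: Melanotan II challenge. Dosing: 6.5 µM single dose. Times: 30-min compound, 1-h challenge, 1-h detection, room temperature. Technique: TR-FRET with Eu-cAMP and labeled anti-cAMP, 671 nm. Replication: singlicate.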
ATG4B inhibitor: ATG4B (human) cysteine protease inhibition | ATG4B cleavage of LC3-PLA2, NBD-HPC fluorescence, 1 h | AID 504462 | Q9Y4P1 | inhibition, % at 8.33 µM | hit rate 0.51% among 340,000; in the data active means inhibition above about 40%
Target sequence (Q9Y4P1 whole entry, looked up): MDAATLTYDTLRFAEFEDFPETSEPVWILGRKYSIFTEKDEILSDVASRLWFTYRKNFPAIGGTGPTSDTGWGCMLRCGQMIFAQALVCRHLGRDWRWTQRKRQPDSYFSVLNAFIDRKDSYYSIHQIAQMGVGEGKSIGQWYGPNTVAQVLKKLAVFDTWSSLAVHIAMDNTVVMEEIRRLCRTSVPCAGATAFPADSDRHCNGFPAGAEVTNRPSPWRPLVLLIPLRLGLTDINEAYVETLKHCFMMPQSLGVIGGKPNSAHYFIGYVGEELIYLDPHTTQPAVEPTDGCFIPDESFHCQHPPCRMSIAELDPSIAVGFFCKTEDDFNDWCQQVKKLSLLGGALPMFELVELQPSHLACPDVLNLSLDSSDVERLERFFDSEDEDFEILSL
SMARCA2 act conf: confirmation of SMARCA2 (BRM) function activators; shares compounds with SMARCA2 act; MG213 cells, MMTV-luciferase with dexamethasone, luminescence, overnight; MG213 cells expressing E1A, Rb sequestered; DMSO wells 0%, reference activator 100%; activation, % at 9.1 µM; hit rate 30% among 3,500;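 active means activation above its plate's cutoff, the mean activation of tested wells plus 3 SD, cut at about 7.9% in these data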
GAL4-VP16 Luc: counter-screen for SMARCA2 activators: GAL4-VP16 luciferase reporter activation | activation, % at 9.1 µM | HEK293 GAL4-VP16 pG5luc reporter, luciferase luminescence; scaled: DMSO wells 0%, SAHA wells 100% | hit rate 41% among 3,500 | shares compounds with SMARCA2 act | AID 686939;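 active means activation above the solvent-only control well mean plus 3 SD, averaged across control plates, cut at about 5.2% in these data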
An asterisk follows results filed as active; . = no result shown. Shown are actives, neighbours in structure and some others; about 4.1% of the full set was active somewhere.

SMILES | MPTP inh | SMARCA2 act | MC4R barr agon | MC4R antag cAMP | ATG4B inhibitor | SMARCA2 act conf | GAL4-VP16 Luc
CCN1CCCCC(NC(=O)c2cccc(C(F)(F)F)c2)C1=O (stereo unspecified) | . | -3.5 | . | . | . | . | .
Cn1cc(Br)c(C(=O)Nc2sc3c(c2C(N)=O)CCC3)n1 | -0.9 | 8.7* | -0.5 | -16.2 | -23.5 | 2.0 | 6.7*
CCC(C(=O)Nc1ccc(OC)c(Cl)c1)c1ccccc1 (stereo unspecified) | 1.5 | -1.5 | -2.6 | -2.0 | -0.2 | . | .
COc1ccc(OC)c(/C=C/c2ccc3cccc(O)c3n2)c1 | 1.3 | 9.1* | -3.0 | -3.7 | . | -16.0 | 13.3*
O=C(NC(=S)Nc1ccccn1)c1cccc([N+](=O)[O-])c1 | 2.1 | 8.8* | -0.3 | 0.5 | -9.7 | 4.9 | 7.5*
O=C1C2C3C=CC(C4CC34)C2C(=O)N1/N=C/c1ccc([N+](=O)[O-])o1 (stereo unspecified) | 1.0 | 9.3* | -1.8 | -5.7 | 14.1 | 10.4* | 2.0
CC(C)NC(=O)N(C)C[C@H]1OCc2cn(nn2)CCCC(=O)N([C@H](C)CO)C[C@@H]1C | . | -3.6 | . | . | . | . | .
Nc1ncnc2c1ncn2[C@@H]1O[C@H](C(=O)N[C@@H](CCc2ccccc2)C(=O)N2CCN(C(=O)N3CCOCC3)CC2)[C@@H](O)[C@H]1O | . | -1.4 | . | . | . | . | .
O=C(Nc1cccc(Cl)c1)c1cnn2cccnc12 | -0.1 | 8.1* | -0.9 | -1.2 | -7.5 | 8.3* | 12.0*
CCOc1ccc(CNC(=S)NCc2ccc(OCC)cc2)cc1 | 3.7 | -1.2 | 3.9 | 16.8 | 0.4 | . | .
O=C(CSCC(=O)Nc1nc(-c2ccc3c(c2)OCO3)cs1)Nc1nccs1 | -1.8 | 1.9 | 0.4 | -1.2 | -9.2 | . | .
O=C(N/N=C/C(Cl)=C\c1ccccc1)c1ccco1 | 1.6 | 12.3* | -0.5 | 1.0 | -1.6 | 7.5 | 8.3*
O=[N+]([O-])c1cc2cccnc2c2ncccc12 | -0.3 | -2.7 | 1.1 | 19.8 | -2.0 | . | .
Cn1c(=O)c2c(nc(SCCCC#N)n2Cc2c(F)cccc2Cl)n(C)c1=O | -3.1 | -2.2 | -0.8 | 3.6 | -10.3 | . | .
COC(=O)C1=C(C)N(C)C(=NCc2ccc3c(c2)OCO3)NC1c1ccc(F)cc1 (stereo unspecified) | . | 2.8 | . | . | . | . | .
NC(=S)Nc1nc2ccccc2s1 | -2.0 | 15.6* | -2.9 | 2.9 | -13.9 | 17.3* | 5.5*
O=C(Nc1cc(Br)ccc1O)c1cc(-c2cccs2)on1 | 2.3 | 9.8* | 1.7 | 7.3 | -13.0 | 7.8 | 3.6
Cc1ccc(S(=O)(=O)N2CCCC2C(=O)N2CCN(c3ccccc3)CC2)cc1C (stereo unspecified) | . | 6.1 | . | . | . | . | .
COc1cc(C=Nn2c(-c3cc(-c4ccccc4)n[nH]3)n[nH]c2=S)ccc1OC(C)=O | . | 14.0* | . | . | . | 10.3* | 3.1
COc1ccc(C(=O)OCCN2CCN(C3CN(Cc4cn(Cc5cccc(C)c5)nn4)S(=O)(=O)C3)CC2)cc1OC (stereo unspecified) | . | -2.2 | . | . | . | . | .
COc1ccc(/C=N/N=C2/NC(=O)C(c3ccccc3)(c3ccccc3)S2)cc1 | -0.2 | 8.3* | -1.9 | -1.6 | -14.7 | -1.2 | 0.1
Cc1ccc(-c2cn3cccc(C)c3n2)cc1 | 0.2 | 13.8* | 1.3 | 4.7 | -3.1 | 3.5 | 12.0*
O=C1CCC(NC(=O)Cc2ccccc2)C(=O)N1 (stereo unspecified) | . | -0.2 | . | . | . | . | .
COc1ccc(NC(=O)NC2CCCc3ccccc32)c(OC)c1 (stereo unspecified) | 0.8 | -1.2 | -1.8 | 1.0 | 15.3 | . | .
COc1cccc(CNC(=O)[C@@H]2CCCN2C(=O)[C@H]2CCCCN2S(=O)(=O)c2ccc(OC)c(C)c2)c1 | 1.3 | -4.9 | . | . | . | . | .
SMILES | MPTP inh | SMARCA2 act | MC4R barr agon | MC4R antag cAMP | ATG4B inhibitor | SMARCA2 act conf | GAL4-VP16 Luc
Cc1ccc(N(CC(=O)NCC2CCCO2)S(=O)(=O)c2ccc(Cl)cc2)cc1C (stereo unspecified) | -2.0 | -3.0 | -3.1 | 3.0 | -9.5 | . | .
CC(C)C[C@H]1COc2cccc(N3CCSCC3)c2S(=O)(=O)N1C | . | 0.9 | . | . | . | . | .
COCCNc1c(-c2ccc(OC)c(OC)c2)nc2ccc(Cl)cn12 | -0.9 | 3.6 | -0.1 | 24.4 | 3.1 | . | .
Clc1ccc(OCCSc2ncccn2)cc1 | -0.2 | 8.0* | -0.3 | -6.2 | -15.8 | 7.3 | 5.5*
Cc1ccsc1/C=C/c1ccc2cccc(O)c2n1 | 3.4 | 13.0* | -4.9 | -1.6 | 18.0 | -9.5 | 19.1*
CCOC(=O)[C@]12CCCCC/C=C\1N(Cc1ccc(OC)cc1)C(=O)[C@H]2CC(=O)NCc1cccs1 | . | -3.4 | . | . | . | . | .
S=C1SCN(Cc2cccnc2)CN1Cc1cccnc1 | 1.2 | 12.1* | -3.1 | 12.4 | -1.6 | -8.5 | 0.5
CCCCN(CC)CCCNC(=O)c1cc2c(=O)n(CC)c3ccccc3c2s1 | 0.0 | 13.9* | -2.1 | 5.2 | -5.0 | 3.4 | 8.1*
O=[N+]([O-])c1cccc(C2=Nn3c(nnc3-c3ccccc3)SC2)c1 | . | -4.9 | . | . | . | . | .
CN(c1cccc(NC(=O)COc2ccc(Cl)cc2Cl)c1)S(C)(=O)=O | 1.1 | 9.4* | -3.3 | 3.8 | -26.1 | 0.3 | 9.1*
COc1ccc(/C(C)=N/NC(=O)Cc2cc(=O)[nH][nH]2)cc1OC | . | -1.0 | . | . | . | . | .
Cc1cc(C)c(NN=c2c(=O)c3ccccc3c2=O)c(C)c1 | 0.0 | 7.3 | -2.8 | 5.4 | -3.0 | . | .
Oc1ccccc1-c1nnc(-c2ccc(C(F)(F)F)cc2)o1 | -1.3 | 9.9* | 7.0 | -2.0 | -6.2 | 4.0 | 6.9*
Oc1ccccc1-c1nnc(COc2ccc(Cl)cc2Cl)o1 | 0.7 | 9.3* | 6.3 | -6.6 | 1.7 | 5.2 | 12.9*
Cn1cccc1C(=O)OCc1cc(-c2ccco2)on1 | -2.2 | 8.4* | -1.5 | -0.1 | -3.0 | 3.9 | 5.4*
O=C(Nc1ccc(OC(F)(F)F)cc1)Nc1cccnc1 | 39.1 | 1.6 | 1.8 | -6.1 | -2.8 | . | .
Cc1ccc(C)c(C(=O)COC(=O)c2cccc(N3C(=O)c4c(C)nc5ccccc5c4C3=O)c2)c1 | 0.2 | 14.2* | -0.8 | 0.2 | -4.1 | 0.8 | 2.6
COC(=O)C1=C(C)NC(=S)NC1c1ccc(Br)cc1 (stereo unspecified) | . | -2.5 | . | . | . | . | .
Cc1cc(Oc2cccnc2)ccc1NC(=O)Cc1c(C)[nH]c2ccccc12 | . | -2.0 | . | . | . | . | .
O=C(CCn1c(=O)oc2ccccc21)Nc1ccccc1 | -0.7 | 9.0* | -1.1 | -3.4 | -7.6 | -2.4 | 1.3
COc1cccc(CNC(=O)C2CCC(CNS(=O)(=O)c3cccc4cccnc34)CC2)c1OC (stereo unspecified) | . | -0.6 | . | . | . | . | .
O=S1(=O)c2c(cccc2N2CCSCC2)Oc2ccccc2CN1Cc1cn(Cc2ccccc2C(F)(F)F)nn1 | . | -2.1 | . | . | . | . | .
O=S(=O)(Cc1noc(-c2ccccc2Cl)n1)c1ccccn1 | -0.5 | 16.2* | -1.5 | 23.5 | -4.9 | 4.3 | 9.3*
